# The list is not random: actives were taken first. Their share in the collection is about 2.6%.
# hiPSC survival = enhancers of single-cell hiPSC survival, primary screen, ATPlite luminescence | 100% = ROCK inhibitor wells, 0% = DMSO | survival enhancement, % at 20 µM | 360,000 compounds, 0.044% hits | AID 602274, 2012; in the data active = survival enhancement above about 18%;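 also: cells exposed to compounds for 16 hours before the ATP read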
# ABCB6 inh MLPCN = ABCB6 transporter inhibitors, primary screen, K562-ABCB6 cells, flow cytometry, MLPCN library. ATP-binding cassette sub-family B member 6 (Homo sapiens), Q9NP58. K562-ABCB6 porphyrin accumulation, 1 h; active compounds read low. fluorescence ratio to DMSO, % at 10 µM. 360,000 compounds, 0.19% hits. AID 602162, 2011;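 active = fluorescence ratio to DMSO below 75%, the collection mean minus 3 SD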;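 also: signal is porphyrin accumulated inside mitochondria; 100% equals median channel fluorescence of DMSO control wells; lower ratio means ABCB6 inhibition with less porphyrin fluorescence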
# MC4R ag barr = MC4R agonists recruiting beta-arrestin, primary screen, cell-based, luminescence, agonist arm of biased-ligand search; activation, % at 8.9 µM; 360,000 compounds, 0.98% hits; Melanocortin receptor 4 (Homo sapiens), P32245; U2OS MC4R beta-arrestin complementation; percent of melanotan II response, DMSO zero; AID 540308, 2011;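 active = activation above a per-plate cutoff, the mean activation of sample wells on that plate plus 3 SD, cut at about 8% in these data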
# Target sequence (P32245 whole entry, looked up): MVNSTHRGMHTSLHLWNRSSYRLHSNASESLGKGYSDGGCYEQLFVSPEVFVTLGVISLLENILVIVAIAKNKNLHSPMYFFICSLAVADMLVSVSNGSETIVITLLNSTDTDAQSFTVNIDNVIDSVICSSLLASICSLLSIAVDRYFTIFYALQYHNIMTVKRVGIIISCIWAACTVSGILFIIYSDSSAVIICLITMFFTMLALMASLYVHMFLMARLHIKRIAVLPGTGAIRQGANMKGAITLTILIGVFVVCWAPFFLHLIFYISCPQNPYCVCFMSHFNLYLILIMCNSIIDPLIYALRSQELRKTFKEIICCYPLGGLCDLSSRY
# Granule exo inh = LAMP-1 surface exposure blockers, TALL-104 cells – cell-based, flow cytometry, MLPCN library, primary screen; TALL-104 LAMP-1 surface exposure; cells stimulated with thapsigargin and PMA; inhibition, % at 10 µM; 360,000 compounds, 0.66% hits;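 active = inhibition above about 55%, limit read from the data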
# MC4R antagonist = MC4R antagonists of cAMP signaling, primary screen, cell-based, TR-FRET, antagonist arm of biased-ligand search; MC4R-expressing cells, MTII-stimulated cAMP, LANCE TR-FRET; 360,000 compounds, 0.48% hits; inhibition, % at 6.5 µM;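 active = inhibition above its plate's cutoff, the mean of tested wells on that plate plus 3 SD, cut at about 29% in these data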;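 also: 0% = Melanotan II alone and 100% = Melanotan II plus saturating MCL0020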
#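 System – human MC4R-expressing U2OS cells · Also added – Melanotan II · Dosing – one concentration, 6.5 µM nominal · Timing – 30-min compound, 1-h challenge, 1-h detection, room temperature · Measured by – Eu-cAMP/anti-cAMP TR-FRET, emission 671 nm · Replicates – singlicate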
# Tb MetRS inh = T. brucei MetRS inhibitors, primary screen, biochemical, luminescence | purified T. brucei MetRS, ATP depletion, Kinase-Glo luminescence | inhibition, % at 11.9 µM | 360,000 compounds, 0.4% hits;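 active = inhibition above a per-plate cutoff of the control wells' mean inhibition plus 3 SD, cut at about 5.5% in these data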;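 also: 0% = DMSO wells median and 100% = median of wells with control inhibitor compound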
#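 Test system: purified T. brucei MetRS enzyme. Also added: ATP, methionine and E. coli bulk tRNA substrates. Compound: 11.9 µM single point. Schedule: 15 min enzyme-compound preincubation, 2 h reaction, 10 min detection, 25 °C. Signal: luciferase luminescence of residual ATP, Kinase-Glo. Evaluation: percent inhibition versus plate control medians. Controls: DMSO wells, low control.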
# TbMetRS confirm = T. brucei MetRS inhibitors, confirmation, biochemical, luminescence; shares compounds with Tb MetRS inh; T. brucei MetRS enzyme, luminescence (ATP depletion); inhibition, % at 11.9 µM; 1,400 compounds, 93% hits; AID 624412, 2012; in the data active = inhibition above about 7%
# Jurkat tox = Jurkat T cell cytotoxicity, cytotoxicity control for T. brucei MetRS inhibitor project, luminescence, high throughput | shares compounds with Tb MetRS inh | Jurkat cells viability, ATP luminescence | inhibition, % at 8.3 µM | 1,400 compounds, 12% hits | AID 624413, 2012; in the data active = inhibition above about 15%;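 also: 0% = vehicle and 100% = reference inhibitor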
# Tb MetRS inh FP = T. brucei MetRS inhibitors, orthogonal assay for T. brucei MetRS inhibitor project, biochemical, fluorescence polarization | shares compounds with Tb MetRS inh | purified T. brucei MetRS | inhibition, % at 11.9 µM | 1,400 compounds, 44% hits | AID 651607, 2012; in the data active = inhibition above about 17%;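 also: 0% = vehicle wells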
# * hit, by the source's call; x = no result given.
SMILES,hiPSC survival,ABCB6 inh MLPCN,MC4R ag barr,Granule exo inh,MC4R antagonist,Tb MetRS inh,TbMetRS confirm,Jurkat tox,Tb MetRS inh FP
CN(C(=O)CSc1nnc(-c2ccccc2)o1)c1c(N)n(Cc2ccccc2)c(=O)[nH]c1=O,4,85,-2,-1,15,0,x,x,x
COc1ccc(-c2sc3cc4c(cc3c2C#CC2(O)CCCCC2)OCO4)cc1,1,95,0,-6,1,0,x,x,x
O=C(NCc1nc(-c2ccccc2)no1)c1ccc2c(c1)OCO2,1,104,-1,-2,0,-2,x,x,x
O=C(NCCc1nc2ccccc2[nH]1)c1ccc(F)cc1,0,101,-1,1,3,6.4*,10*,-1,1
CCc1nnc(NS(=O)(=O)c2ccc(Nc3ccc([N+](=O)[O-])c4nonc34)cc2)s1,2,101,-2,0,13,7.0*,11*,-4,-3
COc1ccc(OCCCC(=O)NCCc2nc3ccccc3[nH]2)cc1,-2,96,0,-3,1,48*,70*,-3,32*
Clc1cc(Br)ccc1OCCCn1ccnc1,1,84,-2,-3,8,9.9*,17*,5,12
O=C(Cn1cc([N+](=O)[O-])ccc1=O)NCc1ccc(Cl)cc1Cl,0,97,-4,6,-6,9.1*,26*,6,14
COc1ccc(-c2csc(-n3cccn3)n2)cc1,-1,99,3,-5,7,-1,x,x,x
O=C(NNS(=O)(=O)c1ccccc1[N+](=O)[O-])c1cc2ccccc2cc1O,0,95,1,-5,-1,34*,49*,2,24*
CC(=O)Nc1ccc(C(=O)NCC(=O)OCc2ccccc2F)cc1,0,97,-1,0,21,0,x,x,x
COc1ccc(CCNC(=O)CCc2nc3ccccc3[nH]2)cc1OC,1,102,1,-3,10,8.3*,11*,2,6
CC1(C)NC(=O)N(CCCOc2ccc(Br)cc2Cl)C1=O,1,102,-1,0,12,11*,24*,-7,104*
Nc1c(C(=O)CSc2ncccn2)c(=O)[nH]c(=O)n1C1CC1,-3,99,0,-6,11,-1,x,x,x
Cc1cc(-c2ccc(C(C)C)c(S(=O)(=O)N3CCN(c4ccccn4)CC3)c2)on1,0,101,-3,6,-4,8.0*,12*,51*,4
Cc1nnsc1SCCNC(=O)Nc1ccc(Cl)cc1,-1,91,-3,11,-3,6.5*,12*,11,15
Cc1cc(Cl)ccc1OCC(=O)NCC(=O)N/N=C/c1ccco1,0,99,1,-1,2,6.8*,71*,7,20*
O=C(NCc1nc2ccccc2[nH]1)C1=C[C@@H](c2csc3ccccc23)C[C@@H](OCc2ccc(CO)cc2)O1,1,96,0,-3,17,41*,82*,-1,50*
COc1ccc(NC(=O)CN2C(=O)/C(=C3\SC(=S)N(C4CCS(=O)(=O)C4)C3=O)c3ccccc32)cc1 (centres undefined),-1,91,1,-9,4,-1,x,x,x
COc1cccc(/C(O)=C/c2nc3ccc(C(=O)NCCc4cccc(C)c4)cc3[nH]c2=O)c1,1,122,2,11,8,7.4*,6.6*,15*,3
Cc1ccc(NC(=O)c2ccc(-n3cncn3)c([N+](=O)[O-])c2)cc1F,4,94,-3,0,-6,13*,56*,1,25*
CC(=O)c1c(C)oc2ccc(N(C(C)=O)S(=O)(=O)c3ccc(Cl)c([N+](=O)[O-])c3)cc12,0,98,-6,13,-40,0,x,x,x
Cc1nonc1NC(=O)CSc1nc2ccc(Cl)cc2[nH]1,0,102,0,4,7,19*,33*,-7,18*
CCOC(=O)C1=C(O)/C(=C/c2ccc(OCC(=O)O)c(OCC)c2)SC1=Nc1ccc(OC)cc1,1,99,-2,-8,-5,0,x,x,x
C=CC(=O)Nc1cccc(Oc2ncnc3[nH]cc(-c4cnc5ccccc5c4)c23)c1,-2,98,1,1,-27,8.6*,30*,6,21*
SMILES,hiPSC survival,ABCB6 inh MLPCN,MC4R ag barr,Granule exo inh,MC4R antagonist,Tb MetRS inh,TbMetRS confirm,Jurkat tox,Tb MetRS inh FP
Cc1ccc2c(c1)c1nnc(SCC(=O)Nc3cccc(Cl)c3C)nc1n2CC(=O)O,0,101,0,2,15,23*,65*,-7,33*
CC(C(=O)Nc1ccc(Cl)cc1)c1ncc(C(F)(F)F)cc1Cl (centres undefined),-2,105,0,-6,0,1,x,x,x
Brc1ccc(CN2CCN(Cc3c[nH]c4ccccc34)CC2)cc1,-1,87,-1,34,3,11*,42*,13,17*
C=C(C)CNC(=S)NNC(=O)CCn1c2cc(Cl)ccc2c2ccc(Cl)cc21,2,101,2,1,15,0,x,x,x
COc1ccccc1Nc1nc(N)nc(CCl)n1,0,101,5,7,15,0,x,x,x
COc1ccc(/C=N/NC(=O)c2cc(O)c(O)c(O)c2)cc1Cn1cc([N+](=O)[O-])cn1,0,95,-2,0,-1,5.6*,13*,2,9
